How the values were obtained:
Rattus norvegicus = species: Rattus norvegicus; experiment: Neuroprotective effect against ischemic injury with median effective concentration in rat; type: functional
Summary of the method: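 Cerebral ischemia was simulated in a cell culture model by exposing rat cortical cultures to potassium cyanide and 2-deoxyglucose. Neuroprotection against this injury was reported as a median effective concentration.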

[1] = In vitro inhibition of N-acetyl-L-aspartyl-[3H]L-glutamate binding to Glutamate carboxypeptidase II
Summary of the method: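 Purified recombinant GCP II was incubated with radiolabelled substrate N-acetyl-L-aspartyl-[3H]-L-glutamate, and inhibition was reported as IC50. Values are mean ± SD of at least triplicate experiments; where only two experiments were run, the value is the mean of the duplicates.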

| IC50 [1] [nM] | SMILES | EC50 (Rattus norvegicus) [nM] |
| --- | --- | --- |
|  | O=C(O)CC[C@@H](CP(=O)(O)O)C(=O)O | 70 |
| 1400 | O=C(O)CC[C@@H](CP(=O)(O)Cc1c(F)c(F)c(F)c(F)c1F)C(=O)O | 410 |
|  | O=C(O)CCC(CP(=O)(O)O)C(=O)O (centres undefined) | 1.2 |
| 34 | O=C(O)CC[C@H](CP(=O)(O)Cc1c(F)c(F)c(F)c(F)c1F)C(=O)O | 4.1 |
|  | O=C(O)CC[C@H](CP(=O)(O)O)C(=O)O | 0.2 |
|  | O=C(O)CCC(CP(=O)(O)Cc1c(F)c(F)c(F)c(F)c1F)C(=O)O (racemic) | 9.5 |
|  | O=C(O)CCC(CCCS)C(=O)O (racemic) | 13 |

Reference: ChEMBL document CHEMBL1143563, “Enantiospecificity of glutamate carboxypeptidase II inhibition” (J Med Chem, 2005)
